Here are results for 37 sequences from the array DNA melting data of Ke et al. (doi:10.1101/2024.01.08.574731).

A short description of data set [1]: folding enthalpy; higher = less favourable; fluorescence melt of hairpins on a sequencing array, two-state fit. Conditions: sodium 0.088 M. Put shortly: (§1)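 Cy3 signals were normalised both to pre-quench Cy3 and to control constructs. They came from library hairpins carrying annealed Cy3 and quencher oligos on a sequenced MiSeq flow cell, imaged in 50 mM Na-HEPES pH 8.0, 25 mM NaCl, in 2.5 °C steps up to 60 °C. Bootstrapped two-state fits gave melting temperature and folding enthalpy, and four replicates were combined by inverse variance. Fitted temperatures were then raised by 9.35 °C to match UV melts.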

Data set [2] is described as follows: melting temperature; fluorescence melt of hairpins on a sequencing array, two-state fit, raised by 9.35 °C to match UV melts. The settings on record: sodium 0.088 M. Put shortly: as §1

GTTTGAGGAAACTCAAAC (((((((....))))))): the folding enthalpy in data set [1] was -36.8 kcal/mol. The Tm in data set [2] is 55.8 °C.
With GTTTGCGAAAGCATAAAC ((((((....)))..))), the folding enthalpy in data set [1] was -13 kcal/mol. The Tm in data set [2] was 31.5 °C.
Regarding GTTTGCGGAAACGTAAGC (.((.((....)).)).), in data set [1], the folding enthalpy was -22 kcal/mol. In data set [2], the Tm worked out at 33 °C.
For the sequence GTTTGCGGAAACGTGAAC (((..((....))..))), the folding enthalpy in data set [1] was -30.7 kcal/mol. In addition, the Tm in data set [2] came to 41.2 °C.
On to GTTTGGACGAAAGTCAAC (((..(((....)))))), for which the folding enthalpy in data set [1] was -12.7 kcal/mol. Besides, the Tm in data set [2] was determined as 34.7 °C.
Turning to GTTTGGGGAAACCTGAAC (((..((....))..))), the folding enthalpy in data set [1] is -16 kcal/mol. In data set [2], the Tm came to 32 °C.
As to GTTTGGGGAAACTCAAGC (.(((.(....).))).), the folding enthalpy in data set [1] was -12.2 kcal/mol. Besides, the Tm in data set [2] amounted to 27.1 °C.
Regarding GTTTGTGGAAACATAAAC ((((.((....)).)))), the folding enthalpy in data set [1] was -22.8 kcal/mol. Further, the Tm in data set [2] is 39.6 °C.
On to GTTTGTGGAAACATGAAC (((..((....))..))), for which the folding enthalpy in data set [1] is -21.9 kcal/mol. For the same sequence, the Tm in data set [2] was determined as 31.6 °C.
For GTTTTACGAAAGTAAAC (((.(((....)))))) the same measures were -17.4 kcal/mol and 38.7 °C.
With GTTTTAGCGAAAGCTAAC (((..(((....)))))), the folding enthalpy in data set [1] is -13.2 kcal/mol. For the same sequence, the Tm in data set [2] came out at 33 °C.
Regarding GTTTTCACGAAAGTGAAC (((..(((....)))))), the folding enthalpy in data set [1] is -10.3 kcal/mol. In data set [2], the Tm came out at 35.4 °C.
With GTTTTCCGAAAGGACAAC (((.(((....))).))), the folding enthalpy in data set [1] was -25.8 kcal/mol. Moreover, in data set [2], the Tm turned out to be 41.7 °C.
Turning to GTTTTCCGAAAGGAGAAC (((.(((....))).))), the folding enthalpy in data set [1] was -30.4 kcal/mol. Moreover, the Tm in data set [2] turned out to be 47.1 °C.
Consider GTTTTGGGAAACCAAAGC (.(((((....))))).), for which, in data set [1], the folding enthalpy is -29.8 kcal/mol. For the same sequence, the Tm in data set [2] was found to be 41 °C.
Take GTTTTGGGAAACCAAGAC ((.((((....)))).)): in data set [1], the folding enthalpy was -24.6 kcal/mol. Also, in data set [2], the Tm is 39 °C.
In the case of GTTTTGGGAAACTAAAAC (((((.(....).))))), the folding enthalpy in data set [1] is -24.3 kcal/mol. Further, in data set [2], the Tm was found to be 36.6 °C.
In the case of GTTTTGTCGAAAGACAAC (((..(((....)))))), in data set [1], the folding enthalpy is -12.8 kcal/mol. The Tm in data set [2] stood at 37.5 °C.
In the case of GTTTTTCGAAAGAACAAC (((.(((....))).))), the folding enthalpy in data set [1] was -17.8 kcal/mol. Further, the Tm in data set [2] amounted to 34.3 °C.
The like results for GTTTTTGAAAAAAAAC ((((((....)))))) were, in that order, -27.3 kcal/mol and 43.3 °C.
With GTTTTTGGAAACAAAAGC (.(((((....))))).), in data set [1], the folding enthalpy was -29.6 kcal/mol. Also, in data set [2], the Tm is 35.6 °C.
For GTTTTTTCGAAAGAAAAC (((..(((....)))))) the same measures were -19.7 kcal/mol and 32.1 °C.
On to TAACCGAAAGGTTA (((((....))))), for which the folding enthalpy in data set [1] was -15.2 kcal/mol. Further, in data set [2], the Tm was 56.7 °C.
As for TAACTGAAAAGTTA (((((....))))), the folding enthalpy in data set [1] is -9.74 kcal/mol. Further, the Tm in data set [2] was 29.4 °C.
Turning to TACATGAAAATGTA (((((....))))), the folding enthalpy in data set [1] is -12.7 kcal/mol. In data set [2], the Tm was determined as 32.1 °C.
For the sequence TCACTGAAAAGTGA (((((....))))), the folding enthalpy in data set [1] was -18.7 kcal/mol. Further, the Tm in data set [2] amounted to 43.4 °C.
In the case of TCAGAGAAATCTGA (((((....))))), in data set [1], the folding enthalpy was -9.32 kcal/mol. Further, the Tm in data set [2] was 27.6 °C.
On to TCGATGAAAATCGA (((((....))))), for which, in data set [1], the folding enthalpy is -19.5 kcal/mol. The Tm in data set [2] was 47.4 °C.
Consider TCGGAGAAATCCGA (((((....))))), for which the folding enthalpy in data set [1] was -16.8 kcal/mol. In addition, in data set [2], the Tm was determined as 47.3 °C.
As for TCGGTGAAAACCGA (((((....))))), the folding enthalpy in data set [1] was -17.7 kcal/mol. Besides, in data set [2], the Tm stood at 53 °C.
TCTAGGAAACTAGA (((((....))))): in data set [1], the folding enthalpy was -10.5 kcal/mol. Also, in data set [2], the Tm worked out at 29.7 °C.
TCTCCGAAAGGAGA (((((....))))): in data set [1], the folding enthalpy was -17.6 kcal/mol. Further, in data set [2], the Tm came out at 59.5 °C.
Turning to TCTCTGAAAAGAGA (((((....))))), the folding enthalpy in data set [1] is -12.1 kcal/mol. Also, in data set [2], the Tm was determined as 37.2 °C.
The like results for TGACTGAAAAGTCA (((((....))))) were, in that order, -23.2 kcal/mol and 46 °C.
As for TGCAAGAAATTGCA (((((....))))), in data set [1], the folding enthalpy was -17.6 kcal/mol. In addition, the Tm in data set [2] came to 39.7 °C.
As to TGCAGGAAACTGCA (((((....))))), the folding enthalpy in data set [1] is -19.6 kcal/mol. Besides, the Tm in data set [2] was 51.8 °C.
On to TGCATGAAAATGCA (((((....))))), for which, in data set [1], the folding enthalpy is -19.8 kcal/mol. Besides, the Tm in data set [2] was 52 °C.
